pIC50: −log10 of the molar value.
Experiments:
[1] = target: Thrombin and coagulation factor VII (Homo sapiens) (UniProt P00734+P08709); experiment: Selectivity ratio for tissue factor VIIa and thrombin (IIa); assay type: protein assay
Coagulation factor VII = target: T1, Coagulation factor VII (Homo sapiens, UniProt P08709); experiment: Inhibition of tissue coagulation factor VII
T1 sequence (P08709 whole entry): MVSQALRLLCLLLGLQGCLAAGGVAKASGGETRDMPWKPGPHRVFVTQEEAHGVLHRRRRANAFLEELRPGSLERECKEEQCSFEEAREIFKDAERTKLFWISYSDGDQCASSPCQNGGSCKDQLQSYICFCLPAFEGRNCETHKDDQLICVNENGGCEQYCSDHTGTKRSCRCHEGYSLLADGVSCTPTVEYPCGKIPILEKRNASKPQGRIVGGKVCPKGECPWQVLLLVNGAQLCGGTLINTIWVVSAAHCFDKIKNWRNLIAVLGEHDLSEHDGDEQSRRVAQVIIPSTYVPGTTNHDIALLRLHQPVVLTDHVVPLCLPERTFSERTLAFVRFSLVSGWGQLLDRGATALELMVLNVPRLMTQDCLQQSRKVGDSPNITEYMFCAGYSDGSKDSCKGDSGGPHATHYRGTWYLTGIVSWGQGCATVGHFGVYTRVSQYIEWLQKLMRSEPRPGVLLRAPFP
Summary of the method: (§1)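 Chromogenic enzyme assays: factor Xa, thrombin (IIa), or tissue factor/VIIa complex, each with its own specific chromogenic substrate. Activity was followed as the rise in absorbance at 405 nm from released p-nitroaniline as substrate was cleaved. Inhibition was taken as the reduced change in absorbance and expressed as IC50.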

Coagulation factor X = Coagulation factor X (Homo sapiens, UniProt P00742); experiment: Inhibition of coagulation factor X; summary of the method: as §1
Sequence of Coagulation factor X (P00742 41-179 limits assumed): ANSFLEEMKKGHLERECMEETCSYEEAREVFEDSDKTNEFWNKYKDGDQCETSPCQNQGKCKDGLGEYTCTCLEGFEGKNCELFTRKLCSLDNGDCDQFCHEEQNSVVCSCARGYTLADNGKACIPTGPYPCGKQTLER
Sequence of Coagulation factor X (P00742 235-488 limits assumed): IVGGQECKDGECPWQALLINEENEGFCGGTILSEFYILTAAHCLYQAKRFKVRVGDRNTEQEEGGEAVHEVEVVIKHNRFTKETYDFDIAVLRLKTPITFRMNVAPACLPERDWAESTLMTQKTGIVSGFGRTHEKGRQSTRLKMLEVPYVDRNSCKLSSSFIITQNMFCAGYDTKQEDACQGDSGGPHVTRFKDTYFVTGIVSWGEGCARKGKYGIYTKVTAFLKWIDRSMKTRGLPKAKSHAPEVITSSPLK

Prothrombin = Prothrombin (Homo sapiens, UniProt P00734); experiment: Inhibitory activity against thrombin (IIa); summary of the method: as §1

Row | Compound | Ratio [1] | pIC50 (Coagulation factor VII) | pIC50 (Coagulation factor X) | pIC50 (Prothrombin)
1 | N=C(N)NCCC[C@H](NC(=O)[C@H](CC(N)=O)NC(=O)[C@@H](Cc1ccccc1)NS(=O)(=O)Cc1ccccc1)C(=O)c1nccs1 | 58 | – | – | –
2 | Cc1cccc(C[C@H](NC(=O)[C@@H](Cc2ccccc2)NS(=O)(=O)Cc2ccccc2)C(=O)N[C@@H](CCCNC(=N)N)C(=O)c2nccs2)c1 | – | 6.77 | 6.80 | 4.92
3 | N=C(N)NCCC[C@H](NC(=O)[C@H](Cc1ccc(F)c(F)c1)NC(=O)[C@@H](Cc1ccccc1)NS(=O)(=O)Cc1ccccc1)C(=O)c1nccs1 | 70 | 6.80 | 6.68 | 4.95
4 | Cc1ccccc1C[C@H](NC(=O)[C@@H](Cc1ccccc1)NS(=O)(=O)Cc1ccccc1)C(=O)N[C@@H](CCCNC(=N)N)C(=O)c1nccs1 | – | 6.62 | 6.48 | 4.66
5 | N=C(N)NCCC[C@H](NC(=O)[C@H](Cc1ccccc1F)NC(=O)[C@@H](Cc1ccccc1)NS(=O)(=O)Cc1ccccc1)C(=O)c1nccs1 | > 333 | 7.05 | 6.68 | < 4.52
6 | CC[C@@H](C)[C@H](NC(=O)[C@@H](Cc1ccccc1)NS(=O)(=O)Cc1ccccc1)C(=O)N[C@@H](CCCN=C(N)N)C(=O)c1nccs1 | 64 | – | 6.42 | 4.71
7 | N=C(N)NCCC[C@H](NC(=O)[C@H](Cc1ccccc1)NC(=O)[C@@H](Cc1ccccc1)NS(=O)(=O)Cc1ccccc1)C(=O)c1nccs1 | 95 | 7.38 | 7.57 | 5.40
8 | N=C(N)NCCC[C@H](NC(=O)[C@H](Cc1cccc(Cl)c1)NC(=O)[C@@H](Cc1ccccc1)NS(=O)(=O)Cc1ccccc1)C(=O)c1nccs1 | 63 | 6.64 | 6.57 | 4.84
9 | N=C(N)NCCC[C@H](NC(=O)[C@H](Cc1cccc(C(F)(F)F)c1)NC(=O)[C@@H](Cc1ccccc1)NS(=O)(=O)Cc1ccccc1)C(=O)c1nccs1 | 106 | 6.10 | 6.00 | 4.07
10 | NC(=O)C[C@H](NC(=O)[C@@H](Cc1ccccc1)NS(=O)(=O)Cc1ccccc1)C(=O)N[C@@H](CCCN=C(N)N)C(=O)c1nccs1 | – | 5.99 | 5.68 | 4.22
11 | N=C(N)NCCC[C@H](NC(=O)[C@H](Cc1cccnc1)NC(=O)[C@@H](Cc1ccccc1)NS(=O)(=O)Cc1ccccc1)C(=O)c1nccs1 | 500 | – | – | –
12 | Cc1ccccc1C[C@H](NC(=O)[C@@H](Cc1ccccc1)NS(=O)(=O)Cc1ccccc1)C(=O)N[C@@H](CCCN=C(N)N)C(=O)c1nccs1 | 90 | – | – | –

Further lines, results first:

Row | Ratio [1] | pIC50 (Coagulation factor VII) | pIC50 (Coagulation factor X) | pIC50 (Prothrombin) | Compound
13 | 75 | 6.70 | 6.60 | 4.82 | N=C(N)NCCC[C@H](NC(=O)[C@H](Cc1cccc(F)c1)NC(=O)[C@@H](Cc1ccccc1)NS(=O)(=O)Cc1ccccc1)C(=O)c1nccs1
14 | 71 | – | – | – | Cc1cccc(C[C@H](NC(=O)[C@@H](Cc2ccccc2)NS(=O)(=O)Cc2ccccc2)C(=O)N[C@@H](CCCN=C(N)N)C(=O)c2nccs2)c1
15 | 69 | 5.84 | 5.62 | 4.00 | N#CC[C@H](NC(=O)[C@@H](Cc1ccccc1)NS(=O)(=O)Cc1ccccc1)C(=O)N[C@@H](CCCNC(=N)N)C(=O)c1nccs1
16 | 147 | 6.47 | 6.05 | 4.30 | N#Cc1ccc(C[C@H](NC(=O)[C@@H](Cc2ccccc2)NS(=O)(=O)Cc2ccccc2)C(=O)N[C@@H](CCCNC(=N)N)C(=O)c2nccs2)cc1
17 | – | 6.70 | 6.54 | 4.00 | NC(N)=NCCC[C@H](NC(=O)[C@H](Cc1cccnc1)NC(=O)[C@@H](Cc1ccccc1)NS(=O)(=O)Cc1ccccc1)C(=O)c1nccs1
